Assay [1] deals with 5-hydroxytryptamine receptor 2A (Mus musculus) (UniProt P35363). As to the kind of experiment: Percent of maximum stimulation of phosphatidylinositol turnover at cloned 5-hydroxytryptamine 2A receptor in 3T3 cells. The format is functional, cell-based. To be noted: NIH3T3.
Assay [2] concerns the target T1, 5-hydroxytryptamine receptor 2C (Mus musculus) (UniProt P34968).
T1 sequence (whole entry): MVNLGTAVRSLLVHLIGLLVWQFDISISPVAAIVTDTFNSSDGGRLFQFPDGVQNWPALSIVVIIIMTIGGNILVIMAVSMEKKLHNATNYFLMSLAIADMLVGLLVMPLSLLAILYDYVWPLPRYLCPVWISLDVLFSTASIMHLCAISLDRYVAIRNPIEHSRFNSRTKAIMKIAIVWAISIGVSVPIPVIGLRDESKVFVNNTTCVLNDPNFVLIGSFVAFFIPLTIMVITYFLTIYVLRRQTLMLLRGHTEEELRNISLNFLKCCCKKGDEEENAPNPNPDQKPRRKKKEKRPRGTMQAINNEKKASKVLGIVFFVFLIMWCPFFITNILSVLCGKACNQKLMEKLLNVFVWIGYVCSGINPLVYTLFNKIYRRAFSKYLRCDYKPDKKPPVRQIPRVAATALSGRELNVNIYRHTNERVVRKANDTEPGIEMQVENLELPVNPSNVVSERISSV
As to the kind of experiment: Percent of maximum stimulation of phosphatidylinositol turnover at cloned 5-hydroxytryptamine 2C receptor in A9 cells. The class given is functional, cell-based. The method, boiled down: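 A9 cells expressing cloned 5-HT2C receptor, labelled 18 h with 1 μCi/mL [3H]inositol in inositol-free DMEM with dialysed serum. Compounds given 60 min with 10 mM LiCl in Krebs bicarbonate buffer, then [3H]inositol monophosphate accumulation measured. Expressed as % of the 5-HT (10^-5 M) maximum minus control. Vmax by nonlinear regression. Triplicates in three experiments, mean ± SE.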

This passage reports K aff results from ChEMBL document CHEMBL1127290, “1-(2,5-Dimethoxy-4-(trifluoromethyl)phenyl)-2-aminopropane: a potent serotonin 5-HT2A/2C agonist” (J Med Chem, 1994).

Sequence of 5-hydroxytryptamine receptor 2A (Mus musculus) (P35363 whole entry): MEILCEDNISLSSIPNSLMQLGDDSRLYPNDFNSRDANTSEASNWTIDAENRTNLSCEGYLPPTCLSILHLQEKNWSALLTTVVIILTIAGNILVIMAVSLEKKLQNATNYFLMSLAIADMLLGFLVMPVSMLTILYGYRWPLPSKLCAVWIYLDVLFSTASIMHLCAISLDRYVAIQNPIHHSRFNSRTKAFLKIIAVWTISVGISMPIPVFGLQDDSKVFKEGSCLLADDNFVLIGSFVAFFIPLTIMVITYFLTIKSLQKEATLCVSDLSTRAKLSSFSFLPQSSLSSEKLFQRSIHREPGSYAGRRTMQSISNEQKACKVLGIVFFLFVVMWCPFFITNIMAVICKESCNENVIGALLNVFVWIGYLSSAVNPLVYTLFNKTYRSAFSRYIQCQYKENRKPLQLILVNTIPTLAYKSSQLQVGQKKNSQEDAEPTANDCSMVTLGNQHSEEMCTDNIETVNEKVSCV

`COc1cc(C(F)(F)F)c(OC)cc1CCN`: the K aff in assay [1] came out at 165 nM; in assay [2] it was 32 nM.

On to `COc1cc(CC(C)N)c(OC)cc1I` (stereo unspecified), for which the K aff in assay [1] is 119 nM; in assay [2] it was 43 nM.

As for `COc1cc(C(F)(F)F)c(OC)cc1CC(C)N` (stereo unspecified), the K aff in assay [1] was found to be 86 nM; in assay [2], 43 nM.
